# Assay outcomes from PubChem.
# The list is not random: actives were taken first. Their share in the collection is about 0.74%.
# Biofilm kill mix: mixture kills Candida albicans biofilm cells | C. albicans biofilm persisters + clotrimazole, fluorescence viability; primary screen in compound mixtures of four per well | inhibition, % at 7.6 µM | 120,000 compounds, 0.02% hits;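 active = inhibition above 30.3% in the primary screen of four-compound pools, then above 30% when the compound was retested; inconclusive = passed the primary limit but could not be retested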;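 also: compounds exposed to preformed 24 h biofilms for 48 h; 0% = untreated biofilm control and 100% = clotrimazole plus chlorhexidine kill blank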
#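 Incubation: 24 h biofilm formation, then 48 h compound exposure, 37 °C | Material: C. albicans biofilms | Buffer or medium: RPMI/MOPS medium, pH 7.0 | Measured by: 2-h Alamar Blue fluorescence, 535/590 nm excitation/emission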
# RGS7-Gao: human RGS7-Galphao interaction regulation | binding response (% of control), % at 10 µM | P09471 | AID 1439 | Multiplexed bead flow cytometry, RGS7-Galphao binding; actives lie on both sides | 220,000 compounds, 0.35% hits; in the data active = binding response below about 49% or above about 150%; inconclusive = no clear call, values can overlap the other calls; inactive = in between;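 also: fluorescent Galphao held in activated GDP-AlF4 state binding bead-coupled RGS7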
# Target sequence (P09471 whole entry, looked up): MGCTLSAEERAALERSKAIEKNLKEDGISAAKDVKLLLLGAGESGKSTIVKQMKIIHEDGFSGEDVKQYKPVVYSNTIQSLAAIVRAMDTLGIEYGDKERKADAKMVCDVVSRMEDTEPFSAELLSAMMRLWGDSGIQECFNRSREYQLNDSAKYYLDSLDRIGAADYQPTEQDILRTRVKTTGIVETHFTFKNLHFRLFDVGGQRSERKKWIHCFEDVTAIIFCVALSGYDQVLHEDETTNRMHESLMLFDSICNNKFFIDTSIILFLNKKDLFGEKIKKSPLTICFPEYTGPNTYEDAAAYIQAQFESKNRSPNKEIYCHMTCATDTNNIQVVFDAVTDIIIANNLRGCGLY
# RGS16-Gao HTS: modulates binding between human RGS16 and Galphao; O15492+P09471; bead-based flow cytometry RGS16-Galphao binding, fluorescence; actives lie on both sides; binding response (% of control), % at 10 µM; 220,000 compounds, 0.38% hits;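 also: Galphao activated by GDP with aluminum fluoride before binding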
# RGS8-Gao: regulators of human RGS8-Galphao interaction; multiplexed bead flow cytometry, RGS8-Galphao binding; actives lie on both sides; response (percent of control binding), % at 10 µM; 220,000 compounds, 0.34% hits; P09471; in the data active = response below about 60% or above about 140%; inactive = in between;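 also: Galphao activated as the GDP aluminium fluoride complex binding bead-coupled RGS8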
# RGS4-Gao reg: human RGS4-Galphao interaction regulation; P09471; Multiplexed bead flow cytometry, RGS4-Galphao binding; actives lie on both sides; binding response (% of control), % at 10 µM; 220,000 compounds, 0.33% hits; in the data active = binding response below about 49% or above about 150%; inactive = in between;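 also: fluorescent Galphao activated with aluminum fluoride binding bead-coupled RGS4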
# RGS4-Gao HTS: RGS4-Galphao interaction regulator (human) | shares compounds with RGS16-Gao HTS | RGS4–Galpha-o binding response, % at 10 µM | 1,600 compounds, 99% hits | multiplexed bead flow cytometry, RGS–Galpha-o binding | AID 1504;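 also: fluorescently labeled Galpha-o bound to GDP with aluminium fluoride binding biotinylated RGS beads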
# Biotin-avidin: interferes with biotinylated probe binding to avidin beads; 1,700 tested, under 10 active; streptavidin beads, fluorescein-biotin binding, flow cytometry; inhibition, % at 10 µM; shares compounds with RGS16-Gao HTS;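 active = inhibition above 50%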;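 also: median green fluorescence of gated singlet beads compared with DMSO control wells; 0% = DMSO wells and 100% = complete loss of bead fluorescence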
# RGS8-Gao single: confirmation of regulators of human RGS8-Galphao interaction. binding response (% of control), % at 10 µM. shares compounds with RGS16-Gao HTS. 1,700 compounds, 3% hits. bead-based flow cytometry RGS8-Galphao binding, fluorescence; actives lie on both sides; in the data active = binding response below about 72% or above about 130%; inactive = in between;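 also: Galphao activated as GDP AlF4 complex before binding bead RGS8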
# RGS7-Gao confirm: confirmation of regulators of human RGS7-Galphao interaction. bead-based flow cytometry RGS7-Galphao binding; actives lie on both sides. shares compounds with RGS16-Gao HTS. 1,700 compounds, 7.8% hits. AID 1837. response (percent of control binding), % at 10 µM; in the data active = response below about 75% or above about 130%; inactive = in between;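 also: fluorescent Galphao activated with GDP and aluminum fluoride binding bead-coupled RGS7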
# RGS16-Gao conf: confirmation of regulators of human RGS16-Galphao interaction; response (% of control binding), % at 10 µM; 1,700 compounds, 4% hits; AID 1838; shares compounds with RGS16-Gao HTS; bead-based flow cytometry, RGS16-Galphao binding; actives lie on both sides; in the data active = response below about 74% or above about 130%; inactive = in between;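 also: Galphao activated as the GDP aluminium fluoride complex binding bead-coupled RGS16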
# RGS4-Gao single: confirmation of regulators of human RGS4-Galphao interaction; RGS4-Galphao binding, multiplexed bead flow cytometry; actives lie on both sides; binding response (% of control), % at 10 µM; AID 1840; 1,700 compounds, 4% hits; shares compounds with RGS16-Gao HTS; in the data active = binding response below about 74% or above about 130%; inactive = in between
# RGS19-Gao single: confirmation of regulators of human RGS19-Galphao interaction; shares compounds with RGS16-Gao HTS; bead-based flow cytometry RGS19-Galphao binding; actives lie on both sides; response (percent of control binding), % at 10 µM; 1,700 compounds, 5% hits; in the data active = response below about 50% or above about 160%; inactive = in between;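 also: 100% = no compound control and 0% = blank background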
# Target sequence (P09471 whole entry, looked up): as above
# Target sequence (P49795 whole entry, looked up): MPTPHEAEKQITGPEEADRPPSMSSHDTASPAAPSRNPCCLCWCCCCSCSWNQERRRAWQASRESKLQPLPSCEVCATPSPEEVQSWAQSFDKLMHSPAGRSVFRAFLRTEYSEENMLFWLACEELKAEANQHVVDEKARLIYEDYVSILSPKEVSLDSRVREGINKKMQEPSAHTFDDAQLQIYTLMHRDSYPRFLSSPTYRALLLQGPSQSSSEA
# * marks the source's active call; other numbers are inactive results; i = inactive; u = inconclusive; x = no result shown; [ ] = another dose, or the depositor's remark. Unless noted, no rule for the calls is given here.
SMILES,Biofilm kill mix,RGS7-Gao,RGS16-Gao HTS,RGS8-Gao,RGS4-Gao reg,RGS4-Gao HTS,Biotin-avidin,RGS8-Gao single,RGS7-Gao confirm,RGS16-Gao conf,RGS4-Gao single,RGS19-Gao single
Cc1[nH]n(-c2ccccc2)c(=O)c1/C=N/Nc1nncc(-c2ccccc2)n1,x,x,x,x,x,x,1,95,89,91,93,59
Cc1cc(C)nc(NNC(=O)NC2CCCCC2)n1,10,-8.8*,-20*,2.4*,-11*,x,0,113,119,119,112,107
CCCc1nc2oc3c(NCCOCCO)ncnc3c2c2c1COC(C)(C)C2,x,173*[activator],162,127,165*[activator],x,-2,101,102,96,100,76
CC(C)CC(=O)/C(=C\c1ccc(Cl)cc1Cl)n1cncn1,12,51,-1,42*,48*,x,1,88,80,87,90,81
Cn1cc(-c2nnnn2-c2ccc(Cl)cc2)c(=O)c2ccccc21,x,124,357,144*[activator],130,130*,0,101,96,104,100,97
COc1ccc(NC(=O)Cn2nnc(-c3ccc(CN4CCOCC4)cc3)n2)c(OC)c1,x,129,170,145*[activator],149,149*,-4,105,106,106,105,98
CCn1nnc(NC(=O)CSc2ccc(Cl)cc2)n1,x,x,x,x,x,x,0,97,90,100,93,114
O=[N+]([O-])c1cc2c(cc1/C=N/n1c(-c3ccccn3)n[nH]c1=S)OCO2,15,84,-3.6*,72,86,86*,2,95,115,86,98,76
COc1ccc(C(NC(C)=O)c2ccc3cccnc3c2O)c(OC)c1 (stereo not drawn),20,56,15,47*,55,55*,2,98,93,98,97,86
COC(=O)C1(Cc2ccccc2)NC(c2ccc(F)cc2)C2C(=O)N(C)C(=O)C21 (stereo not drawn),-5,40*,-7.0*,38*,32*,x,2,98,63*,89,72*,92
CCOC(=O)c1ccccc1NC(=O)CN(c1ccc(OCC)cc1)S(C)(=O)=O,21,93,36,82,90,x,x,x,x,x,x,x
CCN(CC)Cc1c(-c2ccccc2)[nH]c2ccc(C)cc2c1=O,x,104,409,142*[activator],110,110*,-3,107,100,107,102,91
CCOc1ccc(N2C(=O)/C(=C/c3cccs3)N(C)C2=S)cc1,8,105,104,102,100,x,x,x,x,x,x,x
Cc1nn(-c2ccccc2)c2sc(C(=O)N3CCCCC3)cc12,x,x,x,x,x,x,-2,101,97,106,103,105
C/C(CC(=O)Nc1ccccn1)=N\NC(=O)c1ccc2ccccc2c1,-9,105,211*[activator],122,107,107*,1,95,89,92,91,96
COc1ccccc1C1C(C(=O)NCc2ccccc2)=C(C)Nc2ncnn21 (stereo not drawn),x,98,98,100,100,x,x,x,x,x,x,x
Cc1ccc(Cl)cc1NC(=O)c1cc2ccccc2cc1O,4,u,89,94,86,x,x,x,x,x,x,x
CCCC(=O)NCn1nnc(-c2ccc(Cl)cc2)n1,8,295*[activator],273*[activator],121,346*[activator],x,0,103,103,103,103,99
CCc1nnc(NC(=O)CSc2nc3ccc(OC)cc3[nH]2)s1,0,104,110,104,105,x,x,x,x,x,x,x
O=C(O)CC1(CC(=O)NCc2cc(F)cc3c2OCOC3)CCCCC1,16,u,151,129,157*[activator],x,-2,98,101,94,94,90
Cc1ccc(S(=O)(=O)NC2(C(F)(F)F)C(=O)Nc3c2c(=O)[nH]c(=O)n3-c2ccccc2)cc1 (stereo not drawn),17,162*[activator],152,118,113,113*,-2,101,102,101,102,86
O=C(NNC(=O)C1CC2CCC1C2)c1sc2ccccc2c1Cl (stereo not drawn),1,166*[activator],103,101,109,109*,-2,101,102,104,103,106
Cc1ccc(-c2c[n+](CC(=O)OCc3ccccc3)c3n2CCC3)cc1,5,9.5*,7.7*,13*,12*,x,-2,103,96,103,99,94
O=C(CSc1nnc(CCCO)n1-c1ccccc1)Nc1nccs1,x,105,99,99,98,x,x,x,x,x,x,x
O=[N+]([O-])c1ccc2nc(SCc3ccccc3Cl)sc2c1,x,97,95,99,93,x,x,x,x,x,x,x
SMILES,Biofilm kill mix,RGS7-Gao,RGS16-Gao HTS,RGS8-Gao,RGS4-Gao reg,RGS4-Gao HTS,Biotin-avidin,RGS8-Gao single,RGS7-Gao confirm,RGS16-Gao conf,RGS4-Gao single,RGS19-Gao single
c1ccc(-c2ccccc2OCCCN2CCOCC2)cc1,12,103,95,98,99,x,x,x,x,x,x,x
CCOC(=O)c1ccc(NC2OC(=O)c3ccccc32)cc1 (stereo not drawn),x,x,x,x,x,x,2,104,109,106,103,107
Cc1ccc2cc(CCNS(=O)(=O)c3ccc(F)cc3)c(=O)[nH]c2c1C,16,46*,50,60*,55,55*,0,99,93,97,97,102
CCC(=O)NC1=C(NC(C)c2ccccc2)C(=O)c2ccccc2C1=O (stereo not drawn),x,107,104,107,109,x,x,x,x,x,x,x
O=C(CN1C(=O)COc2ccccc21)N(Cc1ccc2c(c1)OCO2)CC1CCCO1 (stereo not drawn),x,98,105,104,106,x,x,x,x,x,x,x
C=CCN1C(=O)C2(NC(=O)c3ccccc3N2)c2ccccc21 (stereo not drawn),18,270*[activator],104,89,123,123*,0,102,99,98,101,103
COc1ccc(C(=O)CCC(=O)Nc2cccnc2)cc1,-2,2.6*,-5.4*,6.2*,0.8*,x,-1,101,98,102,99,101
NC(=O)/C(=C/c1cccnc1)NC(=O)c1ccccc1,35,u,104,102,107,x,x,x,x,x,x,x
COc1ccc(NC(=S)NNC(=O)CNc2ccc(Cl)cc2)cc1,11,u,100,97,100,x,x,x,x,x,x,x
